Results from different studies.
Lines come from different studies, so protocols differ.
Sample: Caco-2

| Structure (SMILES) | conditions | measurement | result |
| --- | --- | --- | --- |
| CCn1cc(C2CC2)c2c(Cc3ccc(C(F)(F)F)nc3)n(C)nc2c1=O |  | Papp A→B | 38.7 ×10⁻⁶ cm/s |
| N#C[C@@]12C[C@@H]1[C@@H](n1cnc3c(N[C@@H](C4CCC4)C4CC4)nc(I)nc31)[C@H](O)[C@@H]2O |  | Papp A→B | 5.97 ×10⁻⁶ cm/s |
| N#Cc1cc(-c2ccc(C(=O)N3CCNCC3)cc2)ccc1-n1cc(O)c(=O)c(C(=O)O)c1 |  | Papp A→B | 0.3 ×10⁻⁶ cm/s |
| C[C@H]1O[C@@H](O[C@H]2[C@@H](O)C[C@H](O[C@H]3[C@@H](O)C[C@H](O[C@H]4CC[C@@]5(C)[C@H](CC[C@@H]6[C@@H]5C[C@@H](O)[C@]5(C)[C@@H](C7=CC(=O)OC7)CC[C@]65O)C4)O[C@@H]3C)O[C@@H]2C)C[C@H](O)[C@@H]1O | 5 µM, 2 h | Papp A→B | 0.27 ×10⁻⁶ cm/s |
| Cn1nc2c(=O)n(C3CC3)ncc2c1[C@](O)(c1cnc(C(F)(F)F)c(Cl)c1)C(F)(F)F |  | Papp A→B | 43.4 ×10⁻⁶ cm/s |
| O=C(O)c1cn(-c2ccc(-c3ccc(C(=O)N4CCNCC4)cc3)cc2)cc(O)c1=O |  | Papp A→B | 0.2 ×10⁻⁶ cm/s |
| Cc1c(N(C)C)ccc2cc(C(=O)NS(=O)(=O)c3ccccc3-c3ccccc3)oc12 | 2 µM, 2 h, pH 7.2 | Papp B→A | 14.3 ×10⁻⁶ cm/s |
| CC(C)C[C@H](NC(=O)[C@@H]1COCCCCCC(=O)NCC(=O)N2CCC[C@H]2C(=O)N1)C(=O)[C@@]1(C)CO1 | 10 µM, 2 h, pH 7.4 | Papp A→B | 0.454 ×10⁻⁶ cm/s |
| CCCCC(CC)CNC(=N)NC(=N)NCCCCCCNC(=N)NC(=N)NCC(CC)CCCC (stereo not shown) | 5 µM, 2 h | Papp B→A | 0.37 ×10⁻⁶ cm/s |
| Cc1c(C(=O)O)ccc2c3n(nc12)[C@@H]1[C@H](C3)N(CC2CC2)[C@@]2(C(=O)Nc3cc(Cl)ccc32)[C@H]1c1cccc(Cl)c1F |  | Papp A→B | 84 ×10⁻⁶ cm/s |
